# Measurements: ChEMBL document CHEMBL1123193, “The lysine pathway as a target for a new genera of synthetic antibacterial antibiotics?” (1986)
# Experiments:
# Citrobacter freundii = assay: Minimum inhibitory concentration compared to D-cycloserine, against Citrobacter freundii 55.13; type: functional
# Method in brief: (§1)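 Agar dilution on Davis and Mingioli solid medium, supplemented with amino acids where needed. MIC taken as the lowest concentration giving complete growth inhibition, expressed in micrograms.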
# Escherichia coli [1] = assay: Percent of inhibition of diaminopimelic acid decarboxylase at 5 mmol of amino acids, 1.05 mmol/L of labeled meso-DAP, and 32 umol/L of PLP
# Method in brief: (§2)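 Enzyme was meso-DAP decarboxylase isolated and purified from E. coli ATCC 9637. Inhibition measured as decarboxylation of labeled meso-DAP in the presence of the test amino acid.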
# Escherichia coli [2] = assay: Percent of inhibition of diaminopimelic acid decarboxylase at 1 mmol of amino acids, 1.05 mmol/L of labeled meso-DAP, and 32 umol/L of PLP; method in brief: as §2
# Escherichia coli [3] = assay: Percent of inhibition of diaminopimelic acid decarboxylase at 10 mmol of amino acids, 1.05 mmol/L of labeled meso-DAP, and 32 umol/L of PLP; method in brief: as §2
# Escherichia coli [4] = assay: Minimum inhibitory concentration compared to D-cycloserine, against Escherichia coli ATCC 9637; type: functional; method in brief: as §1
# Escherichia coli [5] = assay: Minimum inhibitory concentration compared to D-cycloserine, against Escherichia coli DC2; type: functional; method in brief: as §1
# Escherichia coli [6] = assay: Minimum inhibitory concentration compared to D-cycloserine, against Escherichia coli UB 1005; type: functional; method in brief: as §1
# Escherichia coli [7] = assay: Minimum inhibitory concentration required for the inhibition of Escherichia coli ATCC 9637; type: functional; method in brief: as §1
# Klebsiella pneumoniae = assay: Minimum inhibitory concentration compared to D-cycloserine, against Klebsiella pneumoniae 53.153; type: functional; method in brief: as §1
# Pseudomonas aeruginosa [8] = assay: Minimum inhibitory concentration compared to D-cycloserine, against Pseudomonas aeruginosa A22; type: functional; method in brief: as §1
# [9] = test system: Providencia alcalifaciens; assay: Minimum inhibitory concentration compared to D-cycloserine, against providencia alcalifaciens 58.62; type: functional; method in brief: as §1
# Pseudomonas aeruginosa [10] = assay: Minimum inhibitory concentration required for the inhibition of Pseudomonas aeruginosa A22; type: functional; method in brief: as §1
# Providencia rettgeri = assay: Minimum inhibitory concentration compared to D-cycloserine, against Proteus rettgeri 53.100; type: functional; method in brief: as §1
# Serratia marcescens = assay: Minimum inhibitory concentration compared to D-cycloserine, against Serratia marcescens A 174; type: functional; method in brief: as §1
# Serratia liquefaciens = assay: Minimum inhibitory concentration compared to D-cycloserine, against Serratia liquefaciens 52.56; type: functional; method in brief: as §1
# [11] = Minimum inhibitory concentration compared to D-cycloserine, against Moraxella glucidolytica 52.90; type: functional; method in brief: as §1
# Enterobacter cloacae [12] = assay: Minimum inhibitory concentration compared to D-cycloserine, against Enterobacter cloacae 60.22
# Pseudomonas aeruginosa [13] = assay: Not Plasmodium species; type: functional
# Escherichia coli [14] = assay: Percent of inhibition of diaminopimelic acid decarboxylase at 2 mmol of amino acids, 1.05 mmol/L of labeled meso-DAP, and 32 umol/L of PLP; method in brief: as §2
# Escherichia coli [15] = assay: Compound is evaluated for the inhibition of bacterial growth (Escherichia coli ATCC 9637) in the liquid medium at 1 mmol of amino acid; type: functional
# Method in brief: (§3)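 Davis and Mingioli liquid medium, 4.8 mL, inoculated with 0.2 mL of an 18-h liquid culture of the test organism, with 0.1 mL of compound solution added. Growth followed by absorbance at 660 nm. Percent inhibition calculated after 6 h at 37 °C.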
# Escherichia coli [16] = assay: Compound is evaluated for the inhibition of bacterial growth (Escherichia coli ATCC 9637) in the liquid medium at 2 mmol of amino acid; type: functional; method in brief: as §3
# Escherichia coli [17] = assay: Compound is evaluated for the inhibition of bacterial growth (Escherichia coli ATCC 9637) in the liquid medium at 5 mmol of amino acid; type: functional; method in brief: as §3
# Escherichia coli [18] = assay: Percent of inhibition of diaminopimelic acid decarboxylase at 5 mmol of amino acid; method in brief: as §2
# Escherichia coli [19] = assay: Percent of inhibition of diaminopimelic acid decarboxylase at 1 mmol of amino acid; method in brief: as §2
# Escherichia coli [20] = assay: Compound is evaluated for the growth of Escherichia coli W7 in the liquid medium at 100 ug/mL.; Absence of growth; type: functional, organism-based
# Escherichia coli [21] = assay: Percent of inhibition of diaminopimelic acid decarboxylase at 1 mmol of amino acid, 1.05 mmol/L of labeled meso-DAP, and 32 umol/L of PLP; method in brief: as §2
# Escherichia coli [22] = assay: Percent of inhibition of diaminopimelic acid decarboxylase at 2 mmol of amino acid, 1.05 mmol/L of labeled meso-DAP, and 32 umol/L of PLP; method in brief: as §2
# Escherichia coli [23] = assay: Percent of inhibition of DAP decarboxylase at 10 mmol of amino acids, 1.05 mmol/L of labeled meso-DAP, and 32 umol/L of PLP; method in brief: as §2
# Enterobacter cloacae [24] = assay: Minimum inhibitory concentration compared to D-cycloserine, against Enterobacter cloacae 60.22; remark: listed apart in the source
# Escherichia coli [25] = assay: Percent of inhibition of diaminopimelic acid decarboxylase at 5 mmol of amino acid, 1.05 mmol/L of labeled meso-DAP, and 32 umol/L of PLP; method in brief: as §2
# Escherichia coli [26] = assay: Percent of inhibition of diaminopimelic acid decarboxylase at 10 mmol of amino acid, 1.05 mmol/L of labeled meso-DAP, and 32 umol/L of PLP; method in brief: as §2
# Escherichia coli [27] = assay: Percent of inhibition of v decarboxylase at 1 mmol of amino acids, 1.05 mmol/L of labeled meso-DAP, and 32 umol/L of PLP; method in brief: as §2
# Escherichia coli [28] = assay: Compound is evaluated for the growth of Escherichia coli W7 in the presence lysine in liquid medium; Growth is observed; type: functional, organism-based
# [29] = Pseudomonas aeruginosa, read-out: MIC
# [30] = Escherichia coli, ATCC 9637, read-out: MIC
compound,measurement,setting,value
C=C(C[C@@H](N)C(=O)O)C[C@@H](N)C(=O)O.C=C(C[C@H](N)C(=O)O)C[C@H](N)C(=O)O,MIC,Citrobacter freundii,8 µg/mL
same,inhibition,Escherichia coli [1],10%
same,inhibition,Escherichia coli [2],5%
same,inhibition,Escherichia coli [3],20%
same,MIC,Escherichia coli [4],16 µg/mL
same,MIC,Escherichia coli [5],8 µg/mL
same,MIC,Escherichia coli [6],8 µg/mL
same,MIC,Escherichia coli [7],2 µg/mL
same,MIC,Klebsiella pneumoniae,16 µg/mL
same,MIC,Pseudomonas aeruginosa [8],32 µg/mL
same,MIC,[9],32 µg/mL
same,MIC,Pseudomonas aeruginosa [10]; [29],4 µg/mL
same,MIC,Providencia rettgeri,64 µg/mL
same,MIC,Serratia marcescens,4 µg/mL
same,MIC,Serratia liquefaciens,4 µg/mL
same,MIC,[11],8 µg/mL
same,MIC,Enterobacter cloacae [12],16 µg/mL
CC1(C)S[C@@H]2[C@H](NC(=O)[C@H](N)c3ccccc3)C(=O)N2[C@H]1C(=O)O [AMPICILLIN],MIC,Escherichia coli [7]; [30],5 µg/mL
same,MIC,Pseudomonas aeruginosa [13],512 µg/mL
"C=C(CC(N)C(=O)O)CC(N)C(=O)O (single isomer, unassigned; (-))",MIC,"Escherichia coli [7]; Escherichia coli, ATCC 9637",4 µg/mL
same,MIC,Pseudomonas aeruginosa [10]; [29],4 µg/mL
C/C(=C/C(N)C(=O)O)CC(N)C(=O)O (stereo unspecified),inhibition,Escherichia coli [1],54%
same,inhibition,Escherichia coli [2],17%
same,inhibition,Escherichia coli [3],73%
same,inhibition,Escherichia coli [14],33%
same,Inhibition,Escherichia coli [15],0%
same,Inhibition,Escherichia coli [16],0%
same,Inhibition,Escherichia coli [17],55%
C=C(CC(N)C(=O)O)CC(N)C(=O)O (stereo in doubt; (+)-4),MIC,Escherichia coli [7],6 µg/mL
same,MIC,Pseudomonas aeruginosa [10],6 µg/mL
NC(/C=C(\Cl)CC(N)C(=O)O)C(=O)O (stereo unspecified),inhibition,Escherichia coli [18],53%
same,inhibition,Escherichia coli [19],18%
same,Inhibition,Escherichia coli [17],50%
same,MIC,Escherichia coli [7],> 128 µg/mL
NCCCC[C@H](N)C(=O)O,Bacterial growth,Escherichia coli [20],Absence of growth
C/C(=C\C(N)C(=O)O)CC(N)C(=O)O (stereo unspecified),inhibition,Escherichia coli [1],50%
same,inhibition,Escherichia coli [14],20%
same,Inhibition,Escherichia coli [15],0%
same,Inhibition,Escherichia coli [16],21%
same,Inhibition,Escherichia coli [17],50%
NC(/C=C/CC(N)C(=O)O)C(=O)O (stereo unspecified),inhibition,Escherichia coli [21],65%
same,inhibition,Escherichia coli [22],77%
same,Inhibition,Escherichia coli [15],0%
same,Inhibition,Escherichia coli [16],0%
same,Inhibition,Escherichia coli [17],0%
C=C(C[C@@H](N)C(=O)O)C[C@H](N)C(=O)O,MIC,Citrobacter freundii,32 µg/mL
same,inhibition,Escherichia coli [1],22%
same,inhibition,Escherichia coli [23],30%
same,inhibition,Escherichia coli [2],8%
same,MIC,Escherichia coli [4],32 µg/mL
same,MIC,Escherichia coli [5],4 µg/mL
same,MIC,Escherichia coli [6],2 µg/mL
same,MIC,Escherichia coli [7],2 µg/mL
same,MIC,Klebsiella pneumoniae,16 µg/mL
same,MIC,Pseudomonas aeruginosa [8],16 µg/mL
same,MIC,[9],128 µg/mL
same,MIC,Pseudomonas aeruginosa [10]; [29],4 µg/mL
same,MIC,Providencia rettgeri,64 µg/mL
same,MIC,Serratia marcescens,4 µg/mL
same,MIC,Serratia liquefaciens,2 µg/mL
same,MIC,[11],16 µg/mL
same,MIC,Enterobacter cloacae [12],16 µg/mL
C=C(CC(N)C(=O)O)CC(N)C(=O)O (stereo in doubt; 4) [listing 1 of 2 here],MIC,Citrobacter freundii,16 µg/mL
same,MIC,Escherichia coli [4],32 µg/mL
same,MIC,Escherichia coli [5],32 µg/mL
same,MIC,Escherichia coli [6],2 µg/mL
same,Inhibition,Escherichia coli [15],90%
same,Inhibition,Escherichia coli [16],90%
same,Inhibition,Escherichia coli [17],95%
same,MIC,Escherichia coli [7],2 µg/mL
same,MIC,Klebsiella pneumoniae,32 µg/mL
same,MIC,Pseudomonas aeruginosa [8],16 µg/mL
same,MIC,[9],128 µg/mL
same,MIC,Pseudomonas aeruginosa [10],4 µg/mL
same,MIC,Providencia rettgeri,128 µg/mL
same,MIC,Serratia marcescens,2 µg/mL
same,MIC,Serratia liquefaciens,2 µg/mL
same,MIC,[11],16 µg/mL
same,MIC,Enterobacter cloacae [24],16 µg/mL
N[C@@H]1CONC1=O [CYCLOSERINE],MIC,Citrobacter freundii,2 µg/mL
same,MIC,Escherichia coli [4],0.5 µg/mL
same,MIC,Escherichia coli [5],128 µg/mL
same,MIC,Escherichia coli [6],32 µg/mL
same,MIC,Escherichia coli [7]; [30],0.25 µg/mL
same,MIC,Klebsiella pneumoniae,8 µg/mL
same,MIC,Pseudomonas aeruginosa [8],64 µg/mL
same,MIC,[9],8 µg/mL
same,MIC,Pseudomonas aeruginosa [13],128 µg/mL
same,MIC,Providencia rettgeri,128 µg/mL
same,MIC,Serratia marcescens,128 µg/mL
same,MIC,Serratia liquefaciens,8 µg/mL
same,MIC,[11],128 µg/mL
same,MIC,Enterobacter cloacae [12],2 µg/mL
CC(CC(N)C(=O)O)CC(N)C(=O)O (stereo unspecified),inhibition,Escherichia coli [25],43%
same,inhibition,Escherichia coli [21],12%
same,inhibition,Escherichia coli [26],55%
same,Inhibition,Escherichia coli [16],0%
same,Inhibition,Escherichia coli [17],0%
CC(N)(CCCC(N)C(=O)O)C(=O)O (stereo unspecified),inhibition,Escherichia coli [1],35%
same,inhibition,Escherichia coli [27],8%
same,inhibition,Escherichia coli [14],18%
same,Inhibition,Escherichia coli [15],38%
same,Inhibition,Escherichia coli [16],74%
same,Inhibition,Escherichia coli [17],90%
same,MIC,Escherichia coli [7],512 µg/mL
N[C@H](CCC[C@H](N)C(=O)O)C(=O)O,Bacterial growth,Escherichia coli [20],Absence of growth
C=C(CC(N)C(=O)O)CC(N)C(=O)O (stereo in doubt; 4) [listing 2 of 2 here],inhibition,Escherichia coli [1],15%
same,inhibition,Escherichia coli [2],5%
same,inhibition,Escherichia coli [3],30%
same,Bacterial growth,Escherichia coli [28],Growth
C[C@@H]1O[C@@H]1P(=O)(O)O [FOSFOMYCIN],MIC,Escherichia coli [7]; [30],16 µg/mL
same,MIC,Pseudomonas aeruginosa [13],32 µg/mL
CC(N)(/C=C/CC(N)C(=O)O)C(=O)O (stereo unspecified),inhibition,Escherichia coli [21],0%
same,inhibition,Escherichia coli [22],0%
same,Inhibition,Escherichia coli [16],0%
same,Inhibition,Escherichia coli [17],0%
